Test results taken from ChEMBL document CHEMBL1148485, “Synthesis and biological evaluation of new selective cytotoxic cyclolignans derived from podophyllotoxin” (J Med Chem, 2004).

Experiments:
HeLa [1] = assay: Tested for effect of compound on Sub-G1 cell cycle phase and apoptosis in HeLa cells at a dose of 10E-6 for 72 hr; type: functional, Homo sapiens
Procedure, shortened: (§1)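 HeLa cells grown in DMEM with 10% heat-inactivated FCS, 2 mM L-glutamine, penicillin and gentamicin at 37 °C, 5% CO2. Exposed to compound at 10^-6 to 10^-8 M for 24, 48 or 72 h, untreated controls run in parallel. (3-5) × 10^5 cells fixed overnight in 70% ethanol at 4 °C, then RNase A plus propidium iodide. Phase fractions measured by flow cytometry, with sub-G1 (hypodiploid) cells counted as apoptotic. Three independent experiments.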

HeLa [2] = assay: Tested for effect of compound on S cell cycle phase and apoptosis in HeLa cells at a dose of 10E-6 for 48 hr; type: functional, Homo sapiens; procedure, shortened: as §1
HeLa [3] = assay: Tested for effect of compound on G0/G1 cell cycle phase and apoptosis in HeLa cells at a dose of 10E-7 for 24 hr; type: functional, Homo sapiens
Procedure, shortened: (§2)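 HeLa cells were grown in DMEM with 10% heat-inactivated FCS and 2 mM L-glutamine at 37 °C in 5% CO2. They were exposed to 10^-6 to 10^-8 M for 24, 48 or 72 h. Then (3-5)×10^5 cells were fixed overnight in 70% ethanol at 4 °C, PBS-washed, and given 1 mg/mL RNase A plus 20 µg/mL propidium iodide for 1 h at room temperature. DNA content was read by flow cytometry. Sub-G1 (hypodiploid) % counted as apoptotic. Untreated controls were run in parallel. Representative of three independent experiments.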

HeLa [4] = assay: Tested for effect of compound on S cell cycle phase and apoptosis in HeLa cells at a dose of 10E-7 for 72 hr; type: functional, Homo sapiens; procedure, shortened: as §1
HeLa [5] = assay: Tested for effect of compound on S cell cycle phase and apoptosis in HeLa cells at a dose of 10E-7 for 48 hr; type: functional, Homo sapiens; procedure, shortened: as §1
P388 = assay: Tested in vitro for antineoplastic activity against P-388 (lymphoid neoplasm from DBA/2 mouse) tumor cell line; type: functional, cell-based
Procedure, shortened: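 P-388 cells seeded at 1 × 10^4 cells/well in MEM–10% FCS containing graded compound concentrations. Incubated 4 days at 37 °C, 10% CO2, 98% humidity. Inhibition scored by inverted microscopy against untreated controls, which were kept in exponential growth. Mean of duplicate wells.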

HeLa [6] = assay: Tested for effect of compound on G2/M cell cycle phase and apoptosis in HeLa cells at a dose of 10E-8 for 48 hr; type: functional, Homo sapiens; procedure, shortened: as §1
HeLa [7] = assay: Tested for effect of compound on Sub-G1 cell cycle phase and apoptosis in HeLa cells at a dose of 10E-7 for 24 hr; type: functional, Homo sapiens; procedure, shortened: as §1
HeLa [8] = assay: Tested for effect of compound on G0/G1 cell cycle phase and apoptosis in HeLa cells at a dose of 10E-6 for 48 hr; type: functional, Homo sapiens; procedure, shortened: as §2
HeLa [9] = assay: Tested for effect of compound on Sub-G1 cell cycle phase and apoptosis in HeLa cells at a dose of 10E-6 for 48 hr; type: functional, Homo sapiens; procedure, shortened: as §1
HeLa [10] = assay: Tested for effect of compound on G2/M cell cycle phase and apoptosis in HeLa cells at a dose of 10E-7 for 24 hr; type: functional, Homo sapiens; procedure, shortened: as §1
HeLa [11] = assay: Tested for effect of compound on G2/M cell cycle phase and apoptosis in HeLa cells at a dose of 10E-8 for 72 hr; type: functional, Homo sapiens; procedure, shortened: as §1
HeLa [12] = assay: Tested for effect of compound on G0/G1 cell cycle phase and apoptosis in HeLa cells at a dose of 10E-7 for 48 hr; type: functional, Homo sapiens; procedure, shortened: as §2
HeLa [13] = assay: Tested for effect of compound on S cell cycle phase and apoptosis in HeLa cells at a dose of 10E-7 for 24 hr; type: functional, Homo sapiens; procedure, shortened: as §1
HeLa [14] = assay: Tested for effect of compound on G0/G1 cell cycle phase and apoptosis in HeLa cells at a dose of 10E-6 for 72 hr; type: functional, Homo sapiens; procedure, shortened: as §2
HeLa [15] = assay: Tested for effect of compound on Sub-G1 cell cycle phase and apoptosis in HeLa cells at a dose of 10E-6 for 24 hr; type: functional, Homo sapiens; procedure, shortened: as §1
[16] = Selectivity index is the ratio of IC50 of P-388 cell line to that of HT-29; type: functional
HeLa [17] = assay: Tested for effect of compound on S cell cycle phase and apoptosis in HeLa cells at a dose of 10E-6 for 24 hr; type: functional, Homo sapiens; procedure, shortened: as §1
HeLa [18] = assay: Tested for effect of compound on S cell cycle phase and apoptosis in HeLa cells at a dose of 10E-8 for 72 hr; type: functional, Homo sapiens; procedure, shortened: as §1
SK-MEL-28 = assay: Tested in vitro for antineoplastic activity against MEL-28 (human melanoma) tumor cell line; type: functional, cell-based
Procedure, shortened: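 MEL-28 cells seeded at 2 × 10^4 cells/well in MEM–10% FCS containing graded compound concentrations. Incubated 4 days at 37 °C, 10% CO2, 98% humidity. Stained with crystal violet and inhibition judged against untreated controls, which were kept in exponential growth. Mean of duplicate wells.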

HeLa [19] = assay: Tested for effect of compound on G0/G1 cell cycle phase and apoptosis in HeLa cells at a dose of 10E-8 for 24 hr; type: functional, Homo sapiens; procedure, shortened: as §2
HeLa [20] = assay: Tested for effect of compound on G0/G1 cell cycle phase and apoptosis in HeLa cells at a dose of 10E-8 for 72 hr; type: functional, Homo sapiens; procedure, shortened: as §2
HeLa [21] = assay: Tested for effect of compound on G0/G1 cell cycle phase and apoptosis in HeLa cells at a dose of 10E-7 for 72 hr; type: functional, Homo sapiens; procedure, shortened: as §2
HeLa [22] = assay: Tested for effect of compound on G2/M cell cycle phase and apoptosis in HeLa cells at a dose of 10E-6 for 72 hr; type: functional, Homo sapiens; procedure, shortened: as §1
HeLa [23] = assay: Tested for effect of compound on G0/G1 cell cycle phase and apoptosis in HeLa cells at a dose of 10E-8 for 48 hr; type: functional, Homo sapiens; procedure, shortened: as §2
HeLa [24] = assay: Tested for effect of compound on Sub-G1 cell cycle phase and apoptosis in HeLa cells at a dose of 10E-8 for 48 hr; type: functional, Homo sapiens; procedure, shortened: as §1
HeLa [25] = assay: Tested for effect of compound on G0/G1 cell cycle phase and apoptosis in HeLa cells at a dose of 10E-6 for 24 hr; type: functional, Homo sapiens; procedure, shortened: as §2
HeLa [26] = assay: Tested for effect of compound on S cell cycle phase and apoptosis in HeLa cells at a dose of 10E-6 for 72 hr; type: functional, Homo sapiens; procedure, shortened: as §1
HeLa [27] = assay: Tested for effect of compound on G2/M cell cycle phase and apoptosis in HeLa cells at a dose of 10E-6 for 24 hr; type: functional, Homo sapiens; procedure, shortened: as §2
HeLa [28] = assay: Tested for effect of compound on S cell cycle phase and apoptosis in HeLa cells at a dose of 10E-8 for 24 hr; type: functional, Homo sapiens; procedure, shortened: as §1
HeLa [29] = assay: Tested for effect of compound on G2/M cell cycle phase and apoptosis in HeLa cells at a dose of 10E-6 for 48 hr; type: functional, Homo sapiens; procedure, shortened: as §2
HeLa [30] = assay: Tested for effect of compound on G2/M cell cycle phase and apoptosis in HeLa cells at a dose of 10E-7 for 48 hr; type: functional, Homo sapiens; procedure, shortened: as §1
HeLa [31] = assay: Tested for effect of compound on Sub-G1 cell cycle phase and apoptosis in HeLa cells at a dose of 10E-8 for 24 hr; type: functional, Homo sapiens; procedure, shortened: as §1
HeLa [32] = assay: Tested for effect of compound on Sub-G1 cell cycle phase and apoptosis in HeLa cells at a dose of 10E-8 for 72 hr; type: functional, Homo sapiens; procedure, shortened: as §1
A549 = assay: In vitro cytotoxicity against A-549 (human lung carcinoma) cell line.; type: functional, cell-based; conditions: Homo sapiens, A549
HeLa [33] = assay: Tested for effect of compound on Sub-G1 cell cycle phase and apoptosis in HeLa cells at a dose of 10E-7 for 48 hr; type: functional, Homo sapiens; procedure, shortened: as §1
HeLa [34] = assay: Tested for effect of compound on G2/M cell cycle phase and apoptosis in HeLa cells at a dose of 10E-8 for 24 hr; type: functional, Homo sapiens; procedure, shortened: as §1
HeLa [35] = assay: Tested for effect of compound on G2/M cell cycle phase and apoptosis in HeLa cells at a dose of 10E-7 for 72 hr; type: functional, Homo sapiens; procedure, shortened: as §1
HeLa [36] = assay: Tested for effect of compound on S cell cycle phase and apoptosis in HeLa cells at a dose of 10E-8 for 48 hr; type: functional, Homo sapiens; procedure, shortened: as §1
HeLa [37] = assay: Tested for effect of compound on Sub-G1 cell cycle phase and apoptosis in HeLa cells at a dose of 10E-7 for 72 hr; type: functional, Homo sapiens; procedure, shortened: as §1
HT-29 = assay: In vitro cytotoxicity against HT-29 (human colon carcinoma) cell line.; type: functional, cell-based; conditions: Homo sapiens, HT-29

Compound: COC(=O)[C@@H]1C(C=O)=Cc2cc3c(cc2[C@H]1c1cc(OC)c(OC)c(OC)c1)OCO3
- Activity (HeLa [1]): 58.9%
- Activity (HeLa [2]): 9.3%
- Activity (HeLa [3]): 8.1%
- Activity (HeLa [4]): 17.3%
- Activity (HeLa [5]): 9.7%
- IC50 (P388): 230 nM
- Activity (HeLa [6]): 29.7%
- Activity (HeLa [7]): 1.4%
- Activity (HeLa [8]): 17%
- Activity (HeLa [9]): 28.9%
- Activity (HeLa [10]): 80.1%
- Activity (HeLa [11]): 39.3%
- Activity (HeLa [12]): 11.2%
- Activity (HeLa [13]): 10.4%
- Activity (HeLa [14]): 14.1%
- Activity (HeLa [15]): 1.1%
- Selectivity index [16]: 19
- Activity (HeLa [17]): 1.7%
- Activity (HeLa [18]): 10.2%
- IC50 (SK-MEL-28): 230 nM
- Activity (HeLa [19]): 58.1%
- Activity (HeLa [20]): 47.4%
- Activity (HeLa [21]): 15.1%
- Activity (HeLa [22]): 9.5%
- Activity (HeLa [23]): 58.7%
- Activity (HeLa [24]): 1.5%
- Activity (HeLa [25]): 1.2%
- Activity (HeLa [26]): 17.5%
- Activity (HeLa [27]): 96%
- Activity (HeLa [28]): 16.2%
- Activity (HeLa [29]): 44.8%
- Activity (HeLa [30]): 68.2%
- Activity (HeLa [31]): 1.4%
- Activity (HeLa [32]): 3.1%
- IC50 (A549): 120 nM
- Activity (HeLa [33]): 10.9%
- Activity (HeLa [34]): 24.3%
- Activity (HeLa [35]): 17.5%
- Activity (HeLa [36]): 10.1%
- Activity (HeLa [37]): 50.1%
- IC50 (HT-29): 12 nM

Compound: CCn1nccc1/N=C/C1=Cc2cc3c(cc2C(c2cc(OC)c(OC)c(OC)c2)[C@@H]1C(=O)OC)OCO3 (some centres not stated)
- Activity (HeLa [1]): 39.6%
- Activity (HeLa [2]): 10.8%
- Activity (HeLa [3]): 55.6%
- Activity (HeLa [4]): 12.3%
- Activity (HeLa [5]): 13%
- IC50 (P388): 960 nM
- Activity (HeLa [6]): 28.2%
- Activity (HeLa [7]): 1.8%
- Activity (HeLa [8]): 16%
- Activity (HeLa [9]): 23.8%
- Activity (HeLa [10]): 24.3%
- Activity (HeLa [11]): 25.4%
- Activity (HeLa [12]): 49.5%
- Activity (HeLa [13]): 18.3%
- Activity (HeLa [14]): 31.3%
- Activity (HeLa [15]): 2.1%
- Selectivity index [16]: 20
- Activity (HeLa [17]): 9.6%
- Activity (HeLa [18]): 12.2%
- IC50 (SK-MEL-28): 960 nM
- Activity (HeLa [19]): 56.4%
- Activity (HeLa [20]): 60.1%
- Activity (HeLa [21]): 37.7%
- Activity (HeLa [22]): 21%
- Activity (HeLa [23]): 56%
- Activity (HeLa [24]): 1.7%
- Activity (HeLa [25]): 6.8%
- Activity (HeLa [26]): 8.1%
- Activity (HeLa [27]): 81.5%
- Activity (HeLa [28]): 18.2%
- Activity (HeLa [29]): 49.4%
- Activity (HeLa [30]): 35.6%
- Activity (HeLa [31]): 1.3%
- Activity (HeLa [32]): 2.3%
- IC50 (A549): 960 nM
- Activity (HeLa [33]): 1.9%
- Activity (HeLa [34]): 24.1%
- Activity (HeLa [35]): 44.4%
- Activity (HeLa [36]): 14.1%
- Activity (HeLa [37]): 5.6%
- IC50 (HT-29): 48 nM
